High-throughput results deposited in PubChem by Johns Hopkins Ion Channel Center.
TRPC6 act – mouse TRPC6 channel activators, primary screen, cell-based, HEK293, membrane potential dye. AID 2550, 2010. 310,000 tested, 0.13% active. B-score at 10 µM. HEK293-TRPC6 membrane potential dye fluorescence; hits give high values;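 active = B-score of the integrated fluorescence ratio above library mean plus 3 SD, and starting fluorescence ratio within library mean plus 5 SD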;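 note: higher score means more depolarization so channel activation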
TRPC4 block – inhibitors of mouse TRPC4 channel, primary screen, Fluo4 calcium, HEK293 TRPC4beta/mu-opioid cells; Short transient receptor potential channel 4 (Mus musculus), Q9QUQ5; DAMGO-evoked Fluo4 calcium flux; hits give low values; B-score at 10 µM; 300,000 tested, 0.39% active;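 active = B-score over 3 SD under the library average, no early fluorescence shift, positive overall ratio signal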
Target sequence (Q9QUQ5 whole entry, looked up): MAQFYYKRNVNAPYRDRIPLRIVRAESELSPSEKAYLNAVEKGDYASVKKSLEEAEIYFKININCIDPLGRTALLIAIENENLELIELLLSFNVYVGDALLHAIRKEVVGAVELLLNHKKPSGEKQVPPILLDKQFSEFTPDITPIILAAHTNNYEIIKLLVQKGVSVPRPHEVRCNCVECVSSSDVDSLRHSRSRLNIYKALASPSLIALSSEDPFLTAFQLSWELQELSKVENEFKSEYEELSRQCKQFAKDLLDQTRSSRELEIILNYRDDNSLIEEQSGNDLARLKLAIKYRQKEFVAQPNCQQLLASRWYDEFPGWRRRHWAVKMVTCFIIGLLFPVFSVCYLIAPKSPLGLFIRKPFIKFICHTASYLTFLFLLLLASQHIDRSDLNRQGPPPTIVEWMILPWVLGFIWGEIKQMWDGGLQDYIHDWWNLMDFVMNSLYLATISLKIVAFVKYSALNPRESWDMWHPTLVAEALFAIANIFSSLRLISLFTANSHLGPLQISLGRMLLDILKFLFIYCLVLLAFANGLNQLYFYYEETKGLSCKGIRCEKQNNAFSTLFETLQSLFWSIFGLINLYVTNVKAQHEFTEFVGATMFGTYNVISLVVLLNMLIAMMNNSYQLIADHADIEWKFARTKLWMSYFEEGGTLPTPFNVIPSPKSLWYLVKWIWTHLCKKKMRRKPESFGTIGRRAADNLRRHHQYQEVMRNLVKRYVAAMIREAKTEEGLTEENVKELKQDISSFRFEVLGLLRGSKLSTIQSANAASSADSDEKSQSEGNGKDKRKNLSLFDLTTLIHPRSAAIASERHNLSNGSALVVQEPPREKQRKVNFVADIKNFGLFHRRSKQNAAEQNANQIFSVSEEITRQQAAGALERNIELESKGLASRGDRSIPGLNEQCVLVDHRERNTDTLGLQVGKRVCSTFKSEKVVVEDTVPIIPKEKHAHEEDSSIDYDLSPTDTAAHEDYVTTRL
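Assay system: HEK293 cells with stable TRPC4beta plus mu-opioid receptor expression; Probe or stimulus: DAMGO in two steps, submaximal then maximal; Dosing: single-point compound dosing; Measured by: Fluo4 calcium-dye fluorescence, kinetic read; Read-out basis: B score from integrated Fluo4 fluorescence ratio.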
TRPC4 agonist – activators of mouse TRPC4 channel, primary screen, Fluo4 calcium, HEK293 TRPC4beta/mu-opioid cells; Short transient receptor potential channel 4 (Mus musculus), Q9QUQ5; Fluo4 calcium fluorescence; hits give high values; B-score at 10 µM; 310,000 tested, 0.49% active; AID 2237, 2010;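 active = B-score above 5 SD of library B-scores, and initial fluorescence ratio not above library mean plus 5 SD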;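 note: positive B-score marks a calcium rise read as TRPC4 activation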
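Test system: HEK293 cells stably co-expressing mouse TRPC4beta and mu-opioid receptor | Schedule: Fluo4 dye loading 45 min at room temperature, 110 s recording | Measured by: Kinetic Fluo4 calcium fluorescence, 5 s baseline at 1 Hz | Evaluation: B score of integrated ratio | Controls: Buffer (low) and maximal DAMGO (high)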
TRPC6 inh – mouse TRPC6 channel inhibitors, primary screen, cell-based, HEK293, membrane potential dye | B-score at 10 µM | 310,000 tested, 1.1% active | Short transient receptor potential channel 6 (Mus musculus), Q61143 | ACh-evoked depolarization; hits give low values;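 active = B-score under library mean minus 3 SD, initial fluorescence not abnormally high, positive integrated signal ratio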;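 note: B-score derived from integrated fluorescence ratio over the kinetic read; more negative B-score means stronger inhibition of depolarization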
TRPC4 potent – positive allosteric modulators of TRPC4, primary screen, cell-based, mouse TRPC4beta, HEK293 mu-opioid, Fluo-4 calcium; DAMGO EC20, Fluo-4 Ca2+ flux; hits give high values; B-score at 10 µM; 310,000 tested, 0.42% active;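 active = B-score of calcium response area above 5 SD of library B-scores, with initial fluorescence ratio within 5 SD of library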
TRPC4 spec 2 – second check of whether TRPC6 inhibitors also affect mouse TRPC4; 920 tested, 42% active; shares compounds with TRPC6 inh; inhibition, % at 10 µM; AID 2776; HEK293 TRPC4/MOR, membrane potential dye fluorescence; channel activated by saturating DAMGO dose;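 active = compounds whose fluorescence signal differed from control wells by over 3 SD, either direction, in both duplicate plates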
TRPC4 spec – mouse TRPC4 modulation by TRPC6 hits, confirmation, selectivity assay for TRPC6 inhibitor project, cell-based, HEK293 TRPC4/mu-opioid, membrane potential dye. membrane potential fluorescence. shares compounds with TRPC6 inh. AID 2777, 2010. activity change, negative = inhibition, % at 10 µM. 920 tested, 61% active;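 active = rise or fall in signal beyond 3 SD of buffer-only wells in both replicate plates, either sign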;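 note: integrated kinetic ratio of fluorescence range over baseline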
HEK293 MPD ctr 2-1 – nonspecific membrane potential effects, parental HEK293, confirmation, counter-screen for TRPC6 inhibitor project, cell-based, second counter screen; 920 tested, 31% active; signal change vs control, % at 10 µM; parental HEK293 membrane potential dye fluorescence; maximal acetylcholine challenge after compound addition; shares compounds with TRPC6 inh;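 active = membrane potential signal moving either way by over 3 SD of the maximum-effect control, in both duplicate plates, meaning non-specific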
HEK293 MPD ctr-1 – membrane potential modulation in parental HEK293, confirmation, counter-screen for TRPC6 inhibitor project, cell-based; shares compounds with TRPC6 inh; parental HEK293 membrane potential dye fluorescence; membrane potential signal change, % at 10 µM; 920 tested, 60% active;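 active = membrane potential signal shifting up or down by more than 3 SD of buffer-only wells, on both duplicate plates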
HEK293 MPD ctr-2 – parental HEK293 membrane potential modulation, confirmation, counter-screen for TRPC6 modulator project, cell-based; AID 488924, 2010; shares compounds with TRPC6 inh; 2,400 tested, 51% active; membrane potential signal change, % at 10 µM; membrane potential dye fluorescence;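 active = membrane potential signal moves up or down beyond 5 SD from buffer-only wells, on both duplicate plates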
HEK293 MPD ctr 2-2 – parental HEK293 nonspecific activity of TRPC6 modulators, second screen; inhibition, % at 10 µM; AID 488926; membrane potential dye fluorescence; after compound, maximal acetylcholine stimulation; 2,400 tested, 14% active; shares compounds with TRPC6 inh;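 active = membrane potential signal drops by more than 5 SD from the mean control signal, in both duplicate plates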
TRPC4/MOR mod – TRPC4 modulation by TRPC6 hit compounds, confirmation, selectivity assay for TRPC6 modulator project, cell-based, HEK293 TRPC4/mu-opioid, membrane potential dye, mouse; 2,400 tested, 69% active; AID 488927, 2010; membrane potential fluorescence; shares compounds with TRPC6 inh; percent change from control (negative = decrease, positive = increase), % at 10 µM;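 active = membrane potential signal moved up or down beyond 5 SD of buffer control wells, in both duplicate plates, actives on both sides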
TRPC4/MOR inh 2 – second selectivity test of TRPC6 modulators against mouse TRPC4; shares compounds with TRPC6 inh; inhibition, % at 10 µM; 2,400 tested, 55% active; HEK293 TRPC4/mu-opioid, membrane potential dye fluorescence; stimulated with maximal-effect DAMGO;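 active = drop in membrane potential signal beyond 5 SD of the control wells in both duplicate plates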;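 note: TRPC4 counter screen for TRPC6 hits run under conditions tuned for TRPC6 not TRPC4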
TRPC6 inh conf – mouse TRPC6 channel inhibitors, confirmation, HEK293 cells, membrane potential dye, duplicate; shares compounds with TRPC6 inh; ACh-evoked depolarization; inhibition, % at 10 µM; 3,300 tested, 43% active; AID 488960, 2010;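 active = fluorescence ratio falls more than 5 SD below the full-stimulation control mean, in both duplicate runs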;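 note: integrated fluorescence ratio of peak minus minimum over baseline after agonist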
TRPC6 act confirm – mouse TRPC6 channel activators, confirmation, HEK293 cells, membrane potential dye, duplicate; shares compounds with TRPC6 inh; HEK293-TRPC6 membrane potential dye fluorescence, FDSS; activation, % at 10 µM; 2,800 tested, 11% active;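 active = ratio signal rise beyond 5 SD above unstimulated control wells' mean, seen in both duplicate runs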
Hits are given with their value; n = inactive; x = no result given. Sampled rows, rich in hits. Any-hit rate of the full collection: about 2.3%.

SMILES	TRPC6 act	TRPC4 block	TRPC4 agonist	TRPC6 inh	TRPC4 potent	HEK293 MPD ctr-2	HEK293 MPD ctr 2-2	TRPC4/MOR mod	TRPC4/MOR inh 2	TRPC6 inh conf	TRPC6 act confirm	others
COc1cccc(NC(=O)N(CCCN2CCOCC2)C(C)c2cc3ccccc3o2)c1 (configuration not stated)	n	n	n	n	n	x	x	x	x	x	x
Cc1ccc2nc(C)c3c(c2c1)N(c1ccc(F)cc1)CC3	n	-6	n	-9.6	n	x	x	x	x	105%	n	TRPC4 spec 2=34%;TRPC4 spec=n;HEK293 MPD ctr 2-1=27%;HEK293 MPD ctr-1=-194%
O=C(CCCC1=NS(=O)(=O)c2ccccc2N1)N1CCN(c2ccccc2)CC1	n	n	n	-5.67	n	n	n	n	n	47.0%	x
COC(=O)CN1C(=S)N(c2ccc(Cl)cc2)C(=O)C1CC(=O)Nc1ccc(Cl)cc1 (configuration not stated)	n	n	n	-6.59	n	-68.5%	n	-19.5%	32.0%	n	n
CCCCNC(=S)Nc1ccc2nc3n(c(=O)c2c1)CCCCC3	n	n	n	n	n	x	x	x	x	x	x
COc1ccc(Cl)cc1C(=O)CSc1nc(N)cc(N)n1	13	n	n	-8.5	n	n	n	n	n	72%	173%
CC(=O)c1ccc(OCCCC(=O)NCCc2ccc(C(F)(F)F)cc2)cc1	n	n	n	n	n	x	x	x	x	x	x
CCC(C)(C)n1nnnc1C(c1ccc2ncccc2c1)N1CCCCCC1 (configuration not stated)	n	n	n	-5.1	n	n	n	28%	33%	n	x
CCCCc1ncc(CN2CCC(n3nccc3NC(=O)c3ccccc3Cl)CC2)[nH]1	n	n	n	n	n	x	x	x	x	x	x
CCN1CCN(c2nc(Nc3ccc(NC(C)=O)cc3)nc(Nc3ccc(NC(C)=O)cc3)n2)CC1	n	n	n	n	n	x	x	x	x	x	x
Cc1ccccc1NC(=O)CSc1nc2ccccc2c(=O)n1CC1CCCO1 (configuration not stated)	n	n	n	n	n	x	x	x	x	x	x
COc1ccc(-c2nc(NCCCN(C)C)c3ccccc3n2)cc1	n	n	n	-6.72	n	x	x	x	x	84.9%	n	TRPC4 spec 2=55.0%;TRPC4 spec=-31.8%;HEK293 MPD ctr 2-1=n;HEK293 MPD ctr-1=-387.0%
C=CCOC(=O)C1=C(C)N(C)C(=O)NC1c1cc2c(cc1Br)OCO2 (configuration not stated)	n	n	n	-5.4	n	n	n	n	n	n	n
Fc1ccc([C@@H]2CCNC[C@H]2COc2ccc3c(c2)OCO3)cc1	n	n	142	-5.34	n	n	64.5%	39.0%	95.0%	71.5%	n	TRPC4 spec 2=13.5%;TRPC4 spec=47.3%;HEK293 MPD ctr 2-1=n;HEK293 MPD ctr-1=0.5%
CCCn1c(NCc2ccc3c(c2)OCO3)nc2ccccc21	n	n	n	-5.24	n	n	n	8.0%	73.5%	44.0%	n
Cc1[nH]n(-c2ccc([N+](=O)[O-])cc2)c(=O)c1/C=N/N1CCOCC1	n	n	n	n	n	x	x	x	x	x	x
Cc1cc(NC(=O)Nc2cccc(Cl)c2)n(-c2ccccc2)n1	n	n	n	n	n	x	x	x	x	x	x
Cn1c(-c2c(N)n(CCCc3ccccc3)c3nc4ccccc4nc23)nc2ccccc21	n	n	n	n	n	x	x	x	x	x	x
O=C(CN1CCS(=O)(=O)CC1)N/N=C/c1cccc(C(F)(F)F)c1	n	n	n	-5.35	n	n	n	n	n	n	n
COC(=O)c1ccc2c(c1)C(C)(C)C(/C=C/c1ccc(OC)c(OC)c1OC)=[N+]2C	n	n	n	-9.55	n	-179.0%	88.0%	-190.5%	55.5%	71.5%	n
O=[N+]([O-])c1cc(S(=O)(=O)Nc2ccccc2)ccc1N1CCN(c2ccc(O)cc2)CC1	n	n	n	n	n	x	x	x	x	x	x
CC(Oc1ccccc1)C(=O)Nc1ccc(NC(=O)c2ccccc2)cc1 (configuration not stated)	n	n	n	n	n	x	x	x	x	x	x
COc1ccc(CCNc2c3ccccc3nc3ccccc23)cc1OC	n	n	n	-6.84	n	x	x	x	x	n	n	TRPC4 spec 2=67.5%;TRPC4 spec=-23.6%;HEK293 MPD ctr 2-1=n;HEK293 MPD ctr-1=-411.5%
CCOC(=O)c1cn(C2CC2)c2c(F)c(NCCCN(C)C)c(F)cc2c1=O	n	n	n	-7.37	n	x	x	x	x	67.1%	n	TRPC4 spec 2=n;TRPC4 spec=-23.0%;HEK293 MPD ctr 2-1=0.0%;HEK293 MPD ctr-1=-436.5%
CCCSc1nnc2n(-c3ccccc3OC)c(=O)c3c4c(sc3n12)CCC4	n	n	n	n	n	x	x	x	x	x	x
CCCCNC(=O)C1CC(=O)N(c2ccc(OC)cc2)C1c1ccc(OC)cc1 (configuration not stated)	n	n	n	n	n	x	x	x	x	x	x
Cc1ccc(-n2nc3c(c2NC(=O)C(C)C)CS(=O)(=O)C3)cc1	n	n	n	-5.53	n	n	n	21.0%	n	n	x
OCC1CCCN(c2nc(CN3CCCCC3)nc3scc(-c4ccccc4)c23)C1 (configuration not stated)	n	n	n	n	n	x	x	x	x	x	x
CC(=O)NCC1CCCN(Cc2cn(-c3ccccc3)nc2-c2ccc3c(c2)OCO3)C1 (configuration not stated)	n	n	n	n	n	x	x	x	x	x	x
